Data on 25 compounds can be found in ChEMBL document CHEMBL1127667, “Synthesis of benzo-fused benzodiazepines employed as probes of the agonist pharmacophore of benzodiazepine receptors” (J Med Chem, 1994).

The target in assay [1] is GABA-A receptor; anion channel. The experiment in a line: In vitro inhibitory concentration of compound against benzodiazepine receptor from rat cerebral cortex using [3H]- flunitrazepam was evaluated. Type of assay: tissue-based. In outline:
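Rat cerebral cortex membranes prepared in 50 mM Tris-citrate, pH 7.4, washed three times. About 0.1 mg protein incubated with [3H]flunitrazepam (~1 nM final) and NaCl at 0-4 °C for 60 min. Bound ligand collected by GF/B filtration. IC50 taken from at least six inhibitor concentrations. Mean ± SEM of at least three determinations.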

For assay [2], the target named is T1, GABA-A receptor; anion channel (Mus musculus) (UniProt Q8BHJ7+P26048+Q8QZW7+P50571+Q9R0Y8+P22723+A2AMW3+P62812+Q9JLF1+P26049+P22933+Q9D6F4+P63080+P27681+P16305). The experiment in a line: In vivo activity of compound was evaluated against benzodiazepine receptor in mice. Type of assay: functional, organism-based. An outline of the steps: (§1)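 Adult male NIH/Swiss mice, groups of three to eight, given graded ip doses in diluted Emulphor/saline (1:9). Muscle relaxation tested on a wire at 12 min. PTZ given at 15 min: 80 mg/kg to test anticonvulsant action, 40 mg/kg to test proconvulsant action.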

The target in assay [3] is T1, GABA-A receptor; anion channel (Mus musculus). The experiment in a line: In vivo activity against GABA-A benzodiazepine receptor in mice. Type of assay: functional, organism-based. Also on record: unit not given here. In outline:
as §1

The species named for assay [4] is Mus musculus. The experiment in a line: Compound was tested for anticonvulsant effect in mice. Type of assay: functional. In outline:
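Male NIH/Swiss mice, 25-30 g, groups of three to eight, given graded ip doses in diluted Emulphor/saline (1:9) or vehicle. PTZ 80 mg/kg injected 15 min after dosing. Protection from PTZ-induced convulsions scored. ED50 derived from the dose-response.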

The species named for assay [5] is Mus musculus. The experiment in a line: Compound was tested for myorelaxant effect in mice. Type of assay: functional. In outline:
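Male NIH/Swiss mice, 25-30 g, groups of three to eight, dosed ip with graded amounts in diluted Emulphor/saline (1:9) or vehicle. At 12 min, mice were hung by the forepaws on a 1.5-mm wire 60 cm above the bench. Three falls within 1 min counted as muscle relaxation. ED50 derived from the dose-response.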

A value given as a limit tells only on which side of the number the result lay.

What is called IC50 is the concentration that inhibits the measured activity by half. `CN1C(=O)CN=C(c2ccccc2F)c2c(Cl)cccc21` came in with an IC50 in assay [1] of 150 nM. The same compound came in with an Activity in assay [2] of 0.
In assay [1], `O=C1CN=C(c2ccccc2F)c2ccc3ccccc3c2N1` yielded an IC50 of 120 nM.
In assay [2], `CN1C(=O)CN=C(c2ccccc2)c2cc(Cl)ccc21` displayed an Activity of 1.39.
In assay [1], `CN1C(=O)CN=C(c2ccccc2)c2cc(Cl)c(Cl)cc21` had an IC50 of 40 nM. The Activity entry in assay [2] was “Weak activity”.
In assay [3], `Cc1cc([N+](=O)[O-])cc2c1NC(=O)CN=C2c1ccccc1` showed an Activity of 8.12.
For the compound `CN1C(=O)CN=C(c2ccccc2)c2ccc3ccccc3c21`, the IC50 in assay [1] is > 1000 nM.
In turn, `Cc1cc2c(cc1Cl)NC(=O)CN=C2c1ccccc1F` returned an IC50 in assay [1] of 14 nM. Moreover, the Activity in assay [2] turned out to be 0.
With `O=C1CN=C(c2ccccc2)c2cc(-c3ccccc3)ccc2N1`, the Activity in assay [3] came out at 781.
On to `CN1C(=O)CN=C(c2ccccc2)c2c1ccc1ccccc21`, for which the IC50 in assay [1] is > 1000 nM.
`O=C1CN=C(c2ccccc2F)c2cc(Cl)c(Cl)cc2N1`: in assay [1], the IC50 turned out to be 3.6 nM.
Still for that read-out and setting: under `CN1C(=O)CN=C(c2ccccc2F)c2c1ccc1ccccc21` stands > 1000 nM.
In the case of `Cc1cc(C)c2c(c1)C(c1ccccc1)=NCC(=O)N2`, the Activity in assay [3] was 792.
The term ED50 denotes the midpoint of the dose-response relation. `CN1C(=O)CN=C(c2ccccc2F)c2cc3ccccc3cc21` yielded an IC50 in assay [1] of 55 nM. In addition, the ED50 in the assay filed under Mus musculus [4] and in the assay listed under Mus musculus [5] was 15 mg/kg in each case.
In assay [3], `O=C1CN=C(c2ccccc2)c2cc(Cl)cc(Cl)c2N1` gave an Activity of 8.
On to `O=C1CN=C(c2ccccc2)c2ccc3ccccc3c2N1`, for which the half-maximal inhibitory concentration (IC50) in assay [1] was > 1000 nM.
Regarding `Cc1cc2c(cc1C)C(c1ccccc1)=NCC(=O)N2`, in assay [3], the Activity was 132.
For `O=C1CN=C(c2ccccc2)c2c(Cl)cccc2N1`, the half-maximal inhibitory concentration (IC50) in assay [1] came to 320 nM. The same compound had an Activity in assay [2] of 0.
As for `CN1C(=O)CN=C(c2ccccc2)c2cc3ccccc3cc21`, the IC50 in assay [1] is > 1000 nM.
On the same count and under the same terms, under `O=C1CN=C(c2ccccc2F)c2cc3ccccc3cc2N1` stands > 1000 nM.
For the compound `CCOC(=O)c1ncc2[nH]c3ccc(OCc4ccccc4)cc3c2c1COC`, in assay [1], 5 nM corresponded to half-maximal inhibition (IC50).
The same measure, in the same setting: with `O=C1CN=C(c2ccccc2)c2c(ccc3ccccc23)N1` the figure was > 1000 nM.
Regarding `C=Cc1ccc2c(c1)C(c1ccccc1)=NCC(=O)N2`, the IC50 in assay [1] worked out at 24 nM. The Activity entry in assay [2] is “Weak activity”.
In assay [1], `CN1C(=O)CN=C(c2ccccc2F)c2ccc3ccccc3c21` yielded an IC50 of 260 nM.
Consider `O=C1CN=C(c2ccccc2)c2cc3ccccc3cc2N1`, for which the IC50 in assay [1] was determined as 400 nM.
For `O=C1CN=C(c2ccccc2F)c2c(ccc3ccccc23)N1`, in assay [1], the IC50 is > 1000 nM.
